What was measured:
[1] = Inhibition of cJNK phosphorylation by Lantha screen assay
[2] = Inhibition of cJNK phosphorylation by pepJIP1 displacement DELFIA assay
[3] = target: RAC-alpha serine/threonine-protein kinase (Homo sapiens) (UniProt P31749); assay: Inhibition of AKT at 100 uM
[4] = Inhibition of lethal factor
[5] = target: Mitogen-activated protein kinase 14 (Homo sapiens, UniProt Q16539); assay: Inhibition of p38alpha
Furin = Furin (Homo sapiens, UniProt P09958); assay: Inhibition of furin
Chain of Furin (P09958 whole entry): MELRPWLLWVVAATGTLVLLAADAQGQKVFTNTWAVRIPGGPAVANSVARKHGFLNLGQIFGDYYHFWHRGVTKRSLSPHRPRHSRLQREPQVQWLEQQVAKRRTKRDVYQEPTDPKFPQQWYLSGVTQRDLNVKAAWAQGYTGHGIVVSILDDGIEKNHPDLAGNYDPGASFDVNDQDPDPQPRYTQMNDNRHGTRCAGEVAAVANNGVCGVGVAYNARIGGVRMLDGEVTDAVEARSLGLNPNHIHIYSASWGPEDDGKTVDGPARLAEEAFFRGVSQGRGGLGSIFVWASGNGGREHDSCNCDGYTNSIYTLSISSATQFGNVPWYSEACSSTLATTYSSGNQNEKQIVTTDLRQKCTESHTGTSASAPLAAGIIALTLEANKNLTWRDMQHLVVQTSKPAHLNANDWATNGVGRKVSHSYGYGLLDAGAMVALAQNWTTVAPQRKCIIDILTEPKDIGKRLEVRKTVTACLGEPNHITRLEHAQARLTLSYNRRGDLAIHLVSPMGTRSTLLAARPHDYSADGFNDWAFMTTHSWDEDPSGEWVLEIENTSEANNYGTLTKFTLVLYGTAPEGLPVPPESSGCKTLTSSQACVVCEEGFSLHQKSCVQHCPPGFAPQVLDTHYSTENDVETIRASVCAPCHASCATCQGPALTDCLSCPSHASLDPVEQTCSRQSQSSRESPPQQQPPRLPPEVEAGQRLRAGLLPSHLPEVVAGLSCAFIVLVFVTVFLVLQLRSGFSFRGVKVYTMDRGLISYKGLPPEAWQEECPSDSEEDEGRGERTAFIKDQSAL

Liver microsomes = assay: Metabolic stability in rat liver microsomes assessed as half life; assay type: ADME, Microsome
Summary of the method: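 Rat liver microsomes (1 mg/mL protein) with 4 μM compound and 2 mM NADPH in 50 mM phosphate pH 7.2, after 5 min preincubation, incubated 1 h at 37.5 °C. Aliquots taken every 15 min were quenched with methanol plus internal standard and analysed by LC–MS. Run in duplicate with 2 control compounds of known half-life.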

[6] = Inhibition of cJNK phosphorylation in TNF-alpha-stimulated HL60 cells by Lantha screen assay; assay type: cell-based; details: HL-60
[7] = Metabolic stability in rat plasma assessed as drug level remaining after 1 hr; assay type: ADME, cell-free; details: read-out: Stability
Summary of the method: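 Fresh rat plasma with 1 μM compound (2.5% final DMSO) at 37 °C, stopped at 0, 30 and 60 min with methanol plus internal standard, analysed by LC–MS. Percent parent remaining was taken against 0 min from peak-area ratios to internal standard. Run in duplicate with a plasma-labile positive control.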

Chain of Mitogen-activated protein kinase 14 (Q16539 whole entry): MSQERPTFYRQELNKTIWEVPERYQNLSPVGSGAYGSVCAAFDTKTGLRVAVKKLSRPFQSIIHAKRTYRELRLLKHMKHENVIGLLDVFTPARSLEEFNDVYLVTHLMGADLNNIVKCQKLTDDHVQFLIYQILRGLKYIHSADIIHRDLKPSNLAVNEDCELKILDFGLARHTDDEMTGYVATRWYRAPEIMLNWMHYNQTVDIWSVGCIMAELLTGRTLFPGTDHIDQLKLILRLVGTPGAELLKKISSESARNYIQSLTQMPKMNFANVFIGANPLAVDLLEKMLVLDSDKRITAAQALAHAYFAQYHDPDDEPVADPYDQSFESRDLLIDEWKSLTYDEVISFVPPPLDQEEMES
Chain of RAC-alpha serine/threonine-protein kinase (Homo sapiens) (P31749 whole entry): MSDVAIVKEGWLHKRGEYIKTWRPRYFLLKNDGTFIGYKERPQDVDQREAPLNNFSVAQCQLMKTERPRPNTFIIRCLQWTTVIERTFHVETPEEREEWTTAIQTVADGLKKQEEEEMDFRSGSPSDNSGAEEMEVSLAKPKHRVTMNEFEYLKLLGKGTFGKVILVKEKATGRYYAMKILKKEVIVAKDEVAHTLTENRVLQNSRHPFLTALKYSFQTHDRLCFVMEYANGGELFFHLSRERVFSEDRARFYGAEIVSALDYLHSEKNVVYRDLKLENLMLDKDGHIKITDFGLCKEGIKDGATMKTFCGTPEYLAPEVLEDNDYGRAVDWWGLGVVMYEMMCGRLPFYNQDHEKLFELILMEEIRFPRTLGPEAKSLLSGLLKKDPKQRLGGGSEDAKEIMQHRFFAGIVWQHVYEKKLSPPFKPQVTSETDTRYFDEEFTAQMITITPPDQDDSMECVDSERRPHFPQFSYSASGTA

Structure (SMILES) | IC50 [1] [µM] | IC50 [2] [µM] | also measured
Cc1ccc2nc(Sc3ncc([N+](=O)[O-])s3)oc2c1 | > 50 | 0.29 | 
CO/N=C(\C(=O)Sc1nc2ccccc2s1)c1csc(N)n1 | > 50 | 1.7 | 
Nc1ncnc2nc(Sc3ncc([N+](=O)[O-])s3)[nH]c12 | 27 | > 1 | 
Cn1c(Sc2ncc([N+](=O)[O-])s2)nc2ccccc21 | > 50 | 1.5 | 
O=C(O)c1ccc(CSc2nc3ccccc3[nH]2)cc1 | > 100 |  | 
COc1ccc2sc(Sc3ncc([N+](=O)[O-])s3)nc2c1 | 1.8 | 0.1 | inhibition [3]: 5%; IC50 [4]: > 100 µM; IC50 [5]: > 100 µM; IC50 (Furin): > 50 µM
Cn1c(Sc2nc3ccc(Cl)cc3s2)nnc1-c1ccc(Cl)cc1Cl | > 50 |  | 
O=[N+]([O-])c1cnc(Sc2nc3cc(Cl)c(Cl)cc3[nH]2)s1 | 23 | 1.5 | 
Nc1ncnc2[nH]c(SCc3ccc(C(=O)O)cc3)nc12 | 70 |  | 
Cn1c(Sc2nc3ccc(Cl)cc3s2)nnc1-c1cccs1 | > 50 |  | 
COc1ccccc1-c1nnc(Sc2nc3ccc(Cl)cc3s2)n1-c1ccccc1 | > 50 |  | 
O=[N+]([O-])c1cnc(Sc2nc3ccccc3[nH]2)s1 | 8.1 | 0.67 | 
Cn1c(Sc2nc3ccc(Cl)cc3s2)nnc1-c1ccc2ncccc2c1 | > 50 |  | 
O=[N+]([O-])c1cnc(Sc2nc3ccccc3s2)s1 | 1.8 | 0.16 | inhibition [3]: 2%; t1/2 (Liver microsomes): 1.17 h; IC50 [4]: > 100 µM; IC50 [5]: > 100 µM; IC50 [6]: 15 µM; remaining at 1 h [7]: 80%; IC50 (Furin): > 50 µM
O=[N+]([O-])c1ccc2nc(Sc3ncc([N+](=O)[O-])s3)[nH]c2c1 | 6.4 | 3.2 | 
CCOc1ccc2nc(Sc3ncc([N+](=O)[O-])s3)sc2c1 | > 50 |  | 
O=[N+]([O-])c1cnc(Sc2nc3cc(C(F)(F)F)ccc3[nH]2)s1 | 20.2 | 0.14 | 
Cc1ccc2[nH]c(Sc3ncc([N+](=O)[O-])s3)nc2c1 | 3.8 | 0.02 | 
O=[N+]([O-])c1ccc(Sc2nc3ccccc3o2)c([N+](=O)[O-])c1 | > 100 |  | 
Cc1nnc(Sc2nc3ccc(Cl)cc3s2)n1-c1ccc2c(c1)OCCO2 | > 50 |  | 
O=[N+]([O-])c1cnc(Sc2nc3cc(S(=O)(=O)O)ccc3[nH]2)s1 | > 50 |  | 
O=[N+]([O-])c1cnc(Sc2nc3ccc(Cl)cc3s2)s1 | > 50 | 0.796 | 
O=[N+]([O-])c1cnc(Sc2nc3cc(Cl)ccc3o2)s1 | 27 | 0.11 | 
O=[N+]([O-])c1cnc(Sc2nc3ncccc3s2)s1 | 4.2 | 0.4 | 
Nc1nc(Sc2ncc([N+](=O)[O-])s2)c2nc[nH]c2n1 | 55 | 1 | 
O=[N+]([O-])c1cnc(Sc2nc3cc(Cl)ccc3s2)s1 | > 50 | > 1 | 
O=[N+]([O-])c1cnc(Sc2nc3ccccc3o2)s1 | 2.7 | 0.24 | 
COc1ccc2[nH]c(Sc3ncc([N+](=O)[O-])s3)nc2c1 | 4.7 | 0.13 | 

Source: ChEMBL document CHEMBL1153381, “Discovery of 2-(5-nitrothiazol-2-ylthio)benzo[d]thiazoles as novel c-Jun N-terminal kinase inhibitors” (Bioorg Med Chem, 2009)
